Columns and labels:
Settings in all cases: cattle
[1] = target: T1, Amine oxidase [flavin-containing] B (Bos taurus, UniProt P56560); assay: Selectivity ratio for Vmax and KM values against MAO-B enzyme from bovine liver mitochondria
T1 sequence (P56560 whole entry): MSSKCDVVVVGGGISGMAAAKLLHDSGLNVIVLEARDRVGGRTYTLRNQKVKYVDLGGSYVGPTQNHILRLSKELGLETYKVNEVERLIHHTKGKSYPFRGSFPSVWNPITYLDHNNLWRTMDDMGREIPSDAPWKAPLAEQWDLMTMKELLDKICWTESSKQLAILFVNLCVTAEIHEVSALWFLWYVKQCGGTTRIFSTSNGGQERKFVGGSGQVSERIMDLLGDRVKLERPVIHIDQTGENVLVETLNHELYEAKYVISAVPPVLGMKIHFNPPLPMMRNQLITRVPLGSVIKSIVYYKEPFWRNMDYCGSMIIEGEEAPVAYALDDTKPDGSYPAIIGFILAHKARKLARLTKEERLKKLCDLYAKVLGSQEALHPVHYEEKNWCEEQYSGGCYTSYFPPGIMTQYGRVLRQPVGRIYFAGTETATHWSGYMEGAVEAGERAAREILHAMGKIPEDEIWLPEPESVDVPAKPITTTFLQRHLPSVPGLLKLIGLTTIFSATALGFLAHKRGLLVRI
Outline: (§1)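 Bovine liver mitochondrial MAO-B, 0.05 unit/mL (unit = 1 μmol benzylamine→benzaldehyde per min; equivalent to 3.7 nmol protein), incubated at 37 °C in 0.1 M sodium phosphate pH 7.4. Reaction started by substrate addition, final 0.1–3.0 mM. Product formation monitored spectrophotometrically, initial rates taken 30–180 s after enzyme addition. Apparent Vmax and KM from double reciprocal plot.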

[2] = target: T1, Amine oxidase [flavin-containing] B; assay: (§2) Tested against Monoamine oxidase B enzyme from bovine liver mitochondria; outline: as §1
[3] = target: T2, Monoamine oxidase B (MAO-B) (Bos taurus, UniProt P56560); assay: as §2; outline: as §1
T2 sequence (P56560 whole entry): T1 sequence (P56560 whole entry)

Compound | Ratio [1] | Vmax [2] [nM/min] | Km [3] [µM]
CN1CC=C(OC(=O)N(C)C)CC1 | 57 | – | –
CN1CC=C(Sc2ccccc2)CC1 | 3425 | – | –
CN1CC=C(c2ccccc2)CC1 | 523 | 204 | 390
CN1CC=C(OC(=O)N(C)c2ccccc2)CC1 | 67 | – | –
CN1CC=C(Cc2ccccc2)CC1 | 2674 | – | –
CN1CC=C(Oc2ccccc2)CC1 | 688 | – | –

Source: ChEMBL document CHEMBL1126092, “Design, synthesis, and biological evaluation of novel 4-substituted 1-methyl-1,2,3,6-tetrahydropyridine analogs of MPTP” (J Med Chem, 1992)
